Reference: ChEMBL document CHEMBL3525900, “Pharmacokinetics, distribution, and metabolism of [14C]sunitinib in rats, monkeys, and humans” (Drug Metab Dispos, 2012)

How the values were obtained:
[1] = Drug concentration in male albino rat lymph node assessed as radioactivity per gram of tissue at 20 mg/kg administered as single dose via gastric gavage measured after 3 hrs by autoradiographic analysis; type: ADME, organism-based; set-up: dose 20 mg/kg, dosed compound name [14C]Sunitinib; settings: in vivo, po
Heart [2] = assay: Drug concentration in male Lister Hooded pigmented rat heart assessed as radioactivity per gram of tissue at 20 mg/kg administered as single dose via gastric gavage measured after 168 hrs by autoradiographic analysis; type: ADME, organism-based; set-up: dose 20 mg/kg, dosed compound name [14C]Sunitinib; settings: in vivo, po
[3] = Drug concentration in male albino rat lachrymal gland assessed as radioactivity per gram of tissue at 20 mg/kg administered as single dose via gastric gavage measured after 24 hrs by autoradiographic analysis; type: ADME, organism-based; set-up: dose 20 mg/kg, dosed compound name [14C]Sunitinib; settings: in vivo, po
Heart [4] = assay: Drug concentration in female Lister Hooded pigmented rat heart assessed as radioactivity per gram of tissue at 20 mg/kg administered as single dose via gastric gavage measured after 24 hrs by autoradiographic analysis; type: ADME, organism-based; set-up: dose 20 mg/kg, dosed compound name [14C]Sunitinib; settings: in vivo, po
Summary of the method: (§1)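 Lister Hooded (pigmented) rats, ca 7-8 weeks old, acclimated 7 days, given [14C]sunitinib L-malate by gastric gavage at 20 mg/kg (15 mg freebase/kg, 100 µCi/kg). One male and one female killed by CO2 at 24, 72, 168 and 336 h. Carcasses frozen in solid CO2/hexane and embedded in frozen cellulose. 30 µm sagittal cryosections were freeze-dried. Tissue radioactivity measured by quantitative whole-body autoradiography against calibration standards, with background subtracted.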

Thymus = assay: Drug concentration in female albino rat thymus assessed as radioactivity per gram of tissue at 20 mg/kg administered as single dose via gastric gavage measured after 6 hrs by autoradiographic analysis; type: ADME, organism-based; set-up: dose 20 mg/kg, dosed compound name [14C]Sunitinib; settings: in vivo, po
Blood = assay: Drug concentration in female albino rat blood assessed as radioactivity per gram of tissue at 20 mg/kg administered as single dose via gastric gavage measured after 24 hrs by autoradiographic analysis; type: ADME, organism-based; set-up: dose 20 mg/kg, dosed compound name [14C]Sunitinib; settings: in vivo, po
Summary of the method: (§2)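 Sprague Dawley (albino) rats, ca 7-8 weeks old, received a single gastric-gavage dose of [14C]sunitinib L-malate at 20 mg/kg (15 mg freebase/kg, 100 µCi/kg). One animal per sex killed by CO2 at 3, 6, 24, 72 and 168 h, then frozen in CO2/hexane. 30 µm sagittal sections were cut and freeze-dried. Radioactivity per gram quantified by whole-body autoradiography using regression against standards. LOQ 0.04–0.06 µg freebase equiv/g.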

Liver [5] = assay: Drug concentration in male Lister Hooded pigmented rat liver assessed as radioactivity per gram of tissue at 20 mg/kg administered as single dose via gastric gavage measured after 168 hrs by autoradiographic analysis; type: ADME, organism-based; set-up: dose 20 mg/kg, dosed compound name [14C]Sunitinib; settings: in vivo, po
[6] = Drug concentration in male albino rat bone marrow assessed as radioactivity per gram of tissue at 20 mg/kg administered as single dose via gastric gavage measured after 3 hrs by autoradiographic analysis; type: ADME, organism-based; set-up: dose 20 mg/kg, dosed compound name [14C]Sunitinib; settings: in vivo, po
Adrenal [7] = assay: Drug concentration in female albino rat adrenal assessed as radioactivity per gram of tissue at 20 mg/kg administered as single dose via gastric gavage measured after 6 hrs by autoradiographic analysis; type: ADME, organism-based; set-up: dose 20 mg/kg, dosed compound name [14C]Sunitinib; settings: in vivo, po; summary of the method: as §2
[8] = Drug concentration in female albino rat bladder assessed as radioactivity per gram of tissue at 20 mg/kg administered as single dose via gastric gavage measured after 24 hrs by autoradiographic analysis; type: ADME, organism-based, Urinary bladder; set-up: dose 20 mg/kg, dosed compound name [14C]Sunitinib; settings: in vivo, po; summary of the method: as §2
Zone of skin [9] = assay: Drug concentration in female albino rat abdomen skin assessed as radioactivity per gram of tissue at 20 mg/kg administered as single dose via gastric gavage measured after 3 hrs by autoradiographic analysis; type: ADME, organism-based; set-up: dose 20 mg/kg, dosed compound name [14C]Sunitinib; settings: in vivo, po; summary of the method: as §2
Spinal cord = assay: Drug concentration in male Lister Hooded pigmented rat spinal cord assessed as radioactivity per gram of tissue at 20 mg/kg administered as single dose via gastric gavage measured after 168 hrs by autoradiographic analysis; type: ADME, organism-based; set-up: dose 20 mg/kg, dosed compound name [14C]Sunitinib; settings: in vivo, po
[10] = Drug recovery in urine of male Sprague-Dawley rat at 15 mg/kg, po administered as single dose during 0 to 72 hrs by liquid scintillation counting; type: ADME, organism-based; set-up: dose 15 mg/kg, dosed compound name [14C]Sunitinib, route oral; settings: in vivo
Zone of skin [11] = assay: Drug concentration in male albino rat abdomen skin assessed as radioactivity per gram of tissue at 20 mg/kg administered as single dose via gastric gavage measured after 6 hrs by autoradiographic analysis; type: ADME, organism-based; set-up: dose 20 mg/kg, dosed compound name [14C]Sunitinib; settings: in vivo, po
Harderian gland = assay: Drug concentration in female albino rat harderian gland assessed as radioactivity per gram of tissue at 20 mg/kg administered as single dose via gastric gavage measured after 3 hrs by autoradiographic analysis; type: ADME, organism-based; set-up: dose 20 mg/kg, dosed compound name [14C]Sunitinib; settings: in vivo, po
Summary of the method: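 Sprague Dawley albino rats, ca 7-8 weeks old, dosed once by gastric gavage with [14C]sunitinib L-malate (15 mg freebase/kg, 100 µCi/kg). One male and one female killed by CO2 at 3, 6, 24, 72 and 168 h. Carcasses frozen in solid CO2/hexane, embedded and cut into 30 µm sagittal sections, then freeze-dried. Radioactivity quantified by whole-body autoradiography against standards by regression, background subtracted.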

Adrenal [12] = assay: Drug concentration in male albino rat adrenal assessed as radioactivity per gram of tissue at 20 mg/kg administered as single dose via gastric gavage measured after 24 hrs by autoradiographic analysis; type: ADME, organism-based; set-up: dose 20 mg/kg, dosed compound name [14C]Sunitinib; settings: in vivo, po
[13] = Drug concentration in male albino rat uveal tract assessed as radioactivity per gram of tissue at 20 mg/kg administered as single dose via gastric gavage measured after 24 hrs by autoradiographic analysis; type: ADME, organism-based; set-up: dose 20 mg/kg, dosed compound name [14C]Sunitinib; settings: in vivo, po
Adrenal [14] = assay: Drug concentration in female Lister Hooded pigmented rat adrenal assessed as radioactivity per gram of tissue at 20 mg/kg administered as single dose via gastric gavage measured after 72 hrs by autoradiographic analysis; type: ADME, organism-based; set-up: dose 20 mg/kg, dosed compound name [14C]Sunitinib; settings: in vivo, po; summary of the method: as §1
[15] = Drug concentration in male Lister Hooded pigmented rat salivary gland assessed as radioactivity per gram of tissue at 20 mg/kg administered as single dose via gastric gavage measured after 24 hrs by autoradiographic analysis; type: ADME, organism-based; set-up: dose 20 mg/kg, dosed compound name [14C]Sunitinib; settings: in vivo, po
Large intestine = assay: Drug concentration in male albino rat large intestine assessed as radioactivity per gram of tissue at 20 mg/kg administered as single dose via gastric gavage measured after 72 hrs by autoradiographic analysis; type: ADME, organism-based; set-up: dose 20 mg/kg, dosed compound name [14C]Sunitinib; settings: in vivo, po
[16] = Drug concentration in male albino rat thyroid gland assessed as radioactivity per gram of tissue at 20 mg/kg administered as single dose via gastric gavage measured after 72 hrs by autoradiographic analysis; type: ADME, organism-based; set-up: dose 20 mg/kg, dosed compound name [14C]Sunitinib; settings: in vivo, po
Spleen = assay: Drug concentration in female Lister Hooded pigmented rat spleen assessed as radioactivity per gram of tissue at 20 mg/kg administered as single dose via gastric gavage measured after 72 hrs by autoradiographic analysis; type: ADME, organism-based; set-up: dose 20 mg/kg, dosed compound name [14C]Sunitinib; settings: in vivo, po; summary of the method: as §1
[17] = Drug concentration in male albino rat brown fat assessed as radioactivity per gram of tissue at 20 mg/kg administered as single dose via gastric gavage measured after 3 hrs by autoradiographic analysis; type: ADME, organism-based, Brown adipose tissue; set-up: dose 20 mg/kg, dosed compound name [14C]Sunitinib; settings: in vivo, po
[18] = Drug concentration in female albino rat thyroid gland assessed as radioactivity per gram of tissue at 20 mg/kg administered as single dose via gastric gavage measured after 6 hrs by autoradiographic analysis; type: ADME, organism-based; set-up: dose 20 mg/kg, dosed compound name [14C]Sunitinib; settings: in vivo, po
Liver [19] = assay: Drug concentration in male albino rat liver assessed as radioactivity per gram of tissue at 20 mg/kg administered as single dose via gastric gavage measured after 72 hrs by autoradiographic analysis; type: ADME, organism-based; set-up: dose 20 mg/kg, dosed compound name [14C]Sunitinib; settings: in vivo, po
Lung = assay: Drug concentration in female Lister Hooded pigmented rat lung assessed as radioactivity per gram of tissue at 20 mg/kg administered as single dose via gastric gavage measured after 24 hrs by autoradiographic analysis; type: ADME, organism-based; set-up: dose 20 mg/kg, dosed compound name [14C]Sunitinib; settings: in vivo, po; summary of the method: as §1
[20] = Drug concentration in male albino rat testis assessed as radioactivity per gram of tissue at 20 mg/kg administered as single dose via gastric gavage measured after 24 hrs by autoradiographic analysis; type: ADME, organism-based; set-up: dose 20 mg/kg, dosed compound name [14C]Sunitinib; settings: in vivo, po
Cynomolgus monkey = assay: Cmax as total radioactivity in female cynomolgus monkey plasma at 6 mg/kg, po administered as single dose by LC/MS/MS analysis; type: ADME, organism-based, Macaca fascicularis; set-up: dose 6 mg/kg, dosed compound name [14C]Sunitinib, route oral; settings: in vivo
Summary of the method: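 Cynomolgus monkeys of both sexes received one oral gavage of [14C]sunitinib L-malate at 6 mg/kg (37 µCi/kg). Femoral-vein blood was taken into heparin from 0.5 to 336 h. Plasma was kept cold and protected from light, then stored at -80 °C. Total radioactivity was by scintillation counting and sunitinib by methanol-extraction LC-MS-MS. Cmax was from raw data, t½ from the log-linear terminal slope, AUC(0-∞) by linear trapezoidal rule.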

Radiolabel recovery [1]: 8.86 ugequiv | Radiolabel recovery (Heart [2]): 0.06 ugequiv | Radiolabel recovery [3]: 4.7 ugequiv | Radiolabel recovery (Heart [4]): 0.47 ugequiv | Radiolabel recovery (Thymus): 9.8 ugequiv | Radiolabel recovery (Blood): 0.19 ugequiv | Radiolabel recovery (Liver [5]): 0.06 ugequiv | Radiolabel recovery [6]: 7.55 ugequiv | Radiolabel recovery (Adrenal [7]): 26.74 ugequiv | Radiolabel recovery [8]: 0.54 ugequiv | Radiolabel recovery (Zone of skin [9]): 3.16 ugequiv | Radiolabel recovery (Spinal cord): 0.06 ugequiv | Radiolabel recovery [10]: 8.5% | Radiolabel recovery (Zone of skin [11]): 3.45 ugequiv | Radiolabel recovery (Harderian gland): 17.26 ugequiv | Radiolabel recovery (Adrenal [12]): 4.11 ugequiv | Radiolabel recovery [13]: 0.13 ugequiv | Radiolabel recovery (Adrenal [14]): 1.57 ugequiv | Radiolabel recovery [15]: 3.52 ugequiv | Radiolabel recovery (Large intestine): 0.08 ugequiv | Radiolabel recovery [16]: 0.24 ugequiv | Radiolabel recovery (Spleen): 0.23 ugequiv | Radiolabel recovery [17]: 8.47 ugequiv | Radiolabel recovery [18]: 11.23 ugequiv | Radiolabel recovery (Liver [19]): 0.24 ugequiv | Radiolabel recovery (Lung): 2.79 ugequiv | Radiolabel recovery [20]: 2.8 ugequiv | Cmax (Cynomolgus monkey): 214 ngequiv/ml
Structure (SMILES): CCN(CC)CCNC(=O)c1c(C)[nH]c(/[14CH]=C2\C(=O)Nc3ccc(F)cc32)c1C.O=C(O)C[C@H](O)C(=O)O
